Changes are numbered by the printed parent chain. Where “and” joins values, the source holds several entries; their conditions need not be identical. Equal values may be shown once. Read-outs that look alike come from different tables or passages of the source.
How the values were obtained:
[1] = target: T1, R24M PTP1B (Homo sapiens, UniProt P18031, R24M); experiment: PTP assay, R24M PTP1B; type: biochemical
T1 sequence (P18031 1-321 R24M): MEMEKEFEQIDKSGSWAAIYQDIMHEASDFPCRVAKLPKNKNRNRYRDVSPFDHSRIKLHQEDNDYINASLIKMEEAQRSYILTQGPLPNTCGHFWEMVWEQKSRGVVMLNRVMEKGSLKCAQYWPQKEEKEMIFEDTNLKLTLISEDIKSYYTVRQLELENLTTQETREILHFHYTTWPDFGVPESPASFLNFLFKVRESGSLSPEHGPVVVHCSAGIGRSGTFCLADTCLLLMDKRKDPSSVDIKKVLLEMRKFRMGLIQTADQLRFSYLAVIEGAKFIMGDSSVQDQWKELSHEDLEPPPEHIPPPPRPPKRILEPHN
Method in brief: (§1)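 E. coli-expressed catalytic domains were used: wild-type, R24M or R47E PTP1B (aa 1–321), and SHP-1 (aa 205–595). Reactions started with PTP (0.5–20000 nM final) and dephosphorylation was monitored continuously at 282 nm. kcat, KM and kcat/KM came from initial-rate fits (Michaelis–Menten, or V = kcat[E][S]/KM when KM >> [S]) or from fits of progress curves.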

[2] = target: T2, R47E PTP1B (Homo sapiens, UniProt P18031, R47E); experiment: PTP assay, R47E PTP1B; type: biochemical
T2 sequence (P18031 1-321 R47E): T1 sequence (P18031 1-321 R24M) with M24R, R47E
Method in brief: as §1

[3] = target: T3, SHP-1 (Homo sapiens, UniProt P29350); details: catalytic domain; cited from earlier work
[4] = target: T4, SHP-2 (Homo sapiens, UniProt Q06124); details: catalytic domain; cited from earlier work
T4 sequence (Q06124 199-593): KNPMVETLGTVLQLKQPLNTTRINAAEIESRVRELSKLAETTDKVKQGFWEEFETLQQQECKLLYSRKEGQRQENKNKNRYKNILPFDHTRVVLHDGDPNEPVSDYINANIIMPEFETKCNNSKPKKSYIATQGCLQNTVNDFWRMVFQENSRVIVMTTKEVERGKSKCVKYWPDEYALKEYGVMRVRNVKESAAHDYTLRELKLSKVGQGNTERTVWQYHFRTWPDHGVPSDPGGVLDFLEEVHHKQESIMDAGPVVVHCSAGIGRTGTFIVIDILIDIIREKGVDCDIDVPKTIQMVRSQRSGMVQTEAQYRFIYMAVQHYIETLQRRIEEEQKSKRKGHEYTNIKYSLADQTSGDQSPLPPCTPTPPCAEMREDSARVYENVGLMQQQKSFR

[5] = target: T4, SHP-2; experiment: PTP assay, SHP-2; type: biochemical; details: catalytic domain; 100 mM HEPES pH 7.4; monitored at 282 nm
Method in brief: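 His-tagged catalytic domains were made in E. coli: PTPD2 aa 876–1187 and PTPRC aa 620–1236 with N-terminal tags, PTPD1 aa 875–1174 and SHP-2 aa 199–593 with C-terminal tags. Enzyme was added at 0.5–20000 nM final. A282 (Δε 1102 M−1 cm−1) was followed. Constants came from Michaelis–Menten fits of initial rates (<60 s), or from fits of progress curves run to substrate depletion.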

[6] = target: T3, SHP-1; experiment: PTP assay, SHP-1; type: biochemical; details: catalytic domain; 100 mM HEPES pH 7.4; monitored at 282 nm
Method in brief: as §1

T3 sequence (P29350 205-595): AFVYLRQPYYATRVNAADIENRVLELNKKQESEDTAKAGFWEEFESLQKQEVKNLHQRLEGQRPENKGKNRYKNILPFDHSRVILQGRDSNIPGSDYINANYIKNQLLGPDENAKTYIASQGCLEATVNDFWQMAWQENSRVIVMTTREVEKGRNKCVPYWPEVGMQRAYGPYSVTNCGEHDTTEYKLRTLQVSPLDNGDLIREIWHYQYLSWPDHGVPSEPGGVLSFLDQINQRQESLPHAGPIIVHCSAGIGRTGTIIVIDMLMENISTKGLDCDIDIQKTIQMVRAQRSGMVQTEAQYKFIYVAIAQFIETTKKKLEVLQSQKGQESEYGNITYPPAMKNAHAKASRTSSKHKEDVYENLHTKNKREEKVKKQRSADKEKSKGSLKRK

Substance	Km ([1]; R24M PTP1B aa 1–321, pH 7.4) [µM]	kcat ([1]; R24M PTP1B aa 1–321, pH 7.4) [s⁻¹]	kcat/KM x 10^7 ([1]; R24M PTP1B aa 1–321, pH 7.4)	WT/R24M ([1]; ratio of kcat/KM, WT over R24M PTP1B (fold reduction by the mutation))	Km ([2]; R47E PTP1B aa 1–321, pH 7.4) [µM]	kcat ([2]; R47E PTP1B aa 1–321, pH 7.4) [s⁻¹]	kcat/KM x 10^7 ([2]; R47E PTP1B aa 1–321, pH 7.4)	WT/R47E ([2]; ratio of kcat/KM, WT over R47E PTP1B (fold decrease by the mutation))	Km [3]	kcat [3]	kcat/KM x10^6 [3]	Km [4] [µM]	kcat [4]	kcat/KM x10^6 [4]	kcat/KM x10^6 [5]	kcat/KM x10^6 [6]
Ac-SASASpYSASA-NH2	14 ± 0.6	42 ± 2	0.30 x 10^7 M^−1 s^−1	0.77	12 ± 1	35 ± 1	0.29 x 10^7 M^−1 s^−1	0.79	1990 µM and 2000 µM	26 ± 4 s^−1 and 26 ± 4 ^c s^−1	0.013 x10^6 M^−1 s^−1	2300 ± 400	42 ± 5 s^−1 and 42 ± 5 ^c s^−1	0.018 x10^6 M^−1 s^−1 and 0.018 ^c x10^6 M^−1 s^−1	–	–
Ac-YRKRFpYRYKF-NH2	–	–	–	–	–	–	–	–	–	–	–	–	–	–	0.00015 x10^6 M^−1 s^−1	0.00023 x10^6 M^−1 s^−1

— publication PMC3954597 (Biochemistry, 2014)
